Screening data: PubChem BioAssay, The Scripps Research Institute Molecular Screening Center
Sampled rows, rich in hits. Any-hit rate of the full collection: about 1.8%.
M5 ag: CHRM5 agonism in calcium assay | P08912 | CHO-K1 hM5 cells, Fluo-8 calcium fluorescence; 0% DMSO wells, 100% maximal acetylcholine response | activation, % at 3 µM | 0.19% of 360,000 active | AID 624037;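 active = activation above the run's mean over test compounds plus 3 SD, cut at about 23% in these data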;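 note: signal is peak over basal fluorescence ratio across the kinetic read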
Target sequence (P08912 whole entry, looked up): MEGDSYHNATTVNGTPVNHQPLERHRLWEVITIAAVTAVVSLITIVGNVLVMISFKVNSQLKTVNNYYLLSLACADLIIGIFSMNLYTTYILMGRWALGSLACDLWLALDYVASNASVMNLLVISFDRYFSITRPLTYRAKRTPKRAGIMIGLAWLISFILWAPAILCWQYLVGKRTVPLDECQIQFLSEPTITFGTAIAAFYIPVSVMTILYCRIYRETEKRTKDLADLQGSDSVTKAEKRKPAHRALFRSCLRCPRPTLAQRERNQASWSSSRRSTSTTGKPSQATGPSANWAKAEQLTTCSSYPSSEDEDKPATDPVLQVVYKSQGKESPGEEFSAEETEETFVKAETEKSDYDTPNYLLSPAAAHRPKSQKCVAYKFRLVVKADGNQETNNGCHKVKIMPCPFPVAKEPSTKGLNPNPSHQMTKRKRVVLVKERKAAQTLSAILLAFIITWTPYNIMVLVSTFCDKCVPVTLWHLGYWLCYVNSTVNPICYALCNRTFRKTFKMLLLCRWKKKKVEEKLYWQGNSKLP
CHRM4 agonist: agonists of human muscarinic M4 receptor (CHRM4); 0.14% of 360,000 active; P08173; CHO-K1 hM4/Gqi5, Fluo-8 calcium fluorescence; vehicle 0%, full acetylcholine response 100%; activation, % at 3 µM; AID 624127;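 active = activation above the run mean over all test wells plus 3 SD, cut at about 32% in these data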;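 note: peak over basal fluorescence ratio per well then scaled between controls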
CHRM4 antagonist: blocks acetylcholine activation of human M4 receptor; P08173; CHO-hM4 cells, ACh EC80, Fluo-8 calcium fluorescence; inhibition, % at 3 µM; 0.73% of 360,000 active; AID 624125;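 active = inhibition above its plate's cutoff, the mean inhibition of sample wells plus 3 SD, cut at about 27% in these data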
CHRM5 PAM: CHRM5 positive allosteric modulation | P08912 | CHO-K1 hM5, Fluo-8 calcium, ACh EC20 PAM; 0% = ACh EC20, 100% = ACh EC100 | activation, % at 3 µM | 0.3% of 360,000 active | AID 624038;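 active = activation above the run cutoff, the mean activation of all test compounds plus 3 SD, cut at about 18% in these data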
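System: CHO-K1 hM5 cells. Reagent: acetylcholine, EC20 level. Compound dosing: single dose, 3 µM nominal final test concentration. Timing: Post-acetylcholine fluorescence recording 140 s. Detection: Fluo-8 calcium fluorescence. Read-out: % activation, ACh-normalized. Benchmarks: ACh EC20 and EC100 wells. Repeats: singlicate, one well per test compound.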
CHRM5 antagonist: antagonists of human muscarinic M5 receptor (CHRM5); P08912; CHO-hM5 cells, Fluo-8 calcium fluorescence, ACh EC80; inhibition, % at 3 µM; 0.59% of 360,000 active; AID 624040;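 active = inhibition above a per-plate cutoff, the mean of that plate's test compounds plus 3 SD, cut at about 27% in these data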
CHRM4 PAM: positive allosteric modulators of human muscarinic M4 receptor | P08173 | activation, % at 3 µM | 0.4% of 360,000 active | AID 624126 | CHO-K1 hM4/Gqi5, Fluo-8 calcium fluorescence, ACh EC20; 0% = ACh EC20, 100% = maximal ACh;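 active = activation above its plate's cutoff, the mean activation of sample wells plus 3 SD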
Large screens that a line does not name were inactive; ! = repeats disagree.

COC(=O)C1=C(c2ccc(F)cc2OCc2ccccc2)C[C@@H]2CC[C@H]1N2C(=O)NCc1ccccc1OC	CHRM4 antagonist 32.8
C/C=C1/CN2[C@@H]3C4CO[C@@H]3c3c([nH]c5cc(OC)ccc35)[C@@H]2CC14 (some centres undefined)	none
C[C@@H]1CN([C@@H](C)CO)C(=O)CCCn2nncc2CO[C@@H]1CN(C)C(=O)Oc1ccccc1	none
Oc1ccccc1-[n+]1c(-c2ccccc2)cc(-c2ccccc2)cc1-c1ccccc1	CHRM4 antagonist 27.6
C[C@]12CC[C@H](OS(=O)(=O)O)CC1=CC[C@@H]1[C@@H]2CC[C@]2(C)C(=O)CC[C@@H]12	CHRM4 antagonist 71.4!
COc1ccc(/C=C/C(=O)c2c(O)n(CCC3=CCCCC3)c(=O)[nH]c2=O)cc1OC	none
c1ccc2c(c1)Sc1ccccc1N2CC1CN2CCC1CC2 (centres undefined)	CHRM4 antagonist 98, CHRM5 antagonist 98
CC(=O)c1ccc(-c2ccccc2)cc1	none
Cc1[nH]c2ccccc2c1CCN	CHRM5 PAM 18.8
CCC[N+]12CCC(CC1)C(C(O)(c1ccccc1)c1ccccc1)C2 (centres undefined)	CHRM5 antagonist 28.2
O=C1CN=C(c2ccccc2)c2cc([N+](=O)[O-])ccc2N1	none
Cc1ccc(C(=O)c2cc(Br)ccc2N)cc1	none
Cc1nn(CC(C)C)c(Cl)c1C(=O)NC1CCC(C)CC1 (centres undefined)	none
O=C(CCCN1CCC(n2c(=O)[nH]c3ccccc32)CC1)c1ccc(F)cc1	CHRM4 antagonist 26.6
O=C1CC(N2CCC(n3c(=O)[nH]c4ccccc43)CC2)C(=O)N1Cc1ccccc1 (centres undefined)	none
CCOC(=O)[C@]12Cc3ccc(C)cc3[C@H]1N(C1CCCCC1)C(=O)c1ccccc12	none
O=[N+]([O-])c1ccc(N2CCCCCC2)c2nonc12	M5 ag 544.7, CHRM4 agonist 144.4, CHRM4 antagonist 37.9, CHRM5 antagonist 58.3
OC(CCNCCc1c[nH]c2ccccc12)C(F)(F)Cl (centres undefined)	none
NN=C(N)N	none
COC(=O)C1=C(c2cccc(OCc3ccccc3)c2)C[C@@H]2CC[C@H]1N2C(=O)NCCc1ccc(F)cc1	CHRM4 antagonist 40
COC(=O)C1=C(c2cccc(OC)c2OC)C[C@@H]2CC[C@H]1N2C(=O)NCC1CC1	none
CN1C2CCC1CC(OC(=O)c1ccc(Cl)cc1)C2 (centres undefined)	CHRM5 antagonist 31.8
COc1ccc(-c2cc(-c3ccccc3)[n+](C)c(-c3ccccc3)c2)cc1	none
Cc1ccccc1-[n+]1c(-c2ccccc2)cc(-c2ccccc2)cc1-c1ccccc1	CHRM4 antagonist 78.3, CHRM5 antagonist 41.5
CCN(CC)S(=O)(=O)c1cc(NC(=O)C(C)N2CC=C(c3ccccc3)CC2)ccc1C (centres undefined)	none
C#CC[N+]1(C)[C@@H]2CC(OC(=O)C(CO)c3ccccc3)C[C@H]1C(O)C2 (some centres undefined)	CHRM4 antagonist 98.2, CHRM5 antagonist 98.2
CCC(CC)C1C(C#N)=C(N)Oc2c1c(=O)oc1ccccc21 (centres undefined)	none
CN1CCCC1C(O)(c1ccccc1)c1ccccc1 (centres undefined)	none
Cc1ccc(CN2CCN(Cc3ccccc3F)CC2)cc1	CHRM5 PAM 26.0
CCCC[N+]12CCC(CC1)C(C(O)(c1ccccc1)c1ccccc1)C2 (centres undefined)	none
CC(Oc1ccc(-c2ccccc2)cc1)C(=O)O (centres undefined)	CHRM5 PAM 18.2
O=C(NCCN1CCC2(CC1)C(=O)NCN2c1cccc(F)c1)c1ccc2ccccc2c1	M5 ag 51.7, CHRM4 agonist 107.0, CHRM4 antagonist 101.2, CHRM5 antagonist 98.9
CCOC(=O)[C@]12Cc3cc(C)ccc3[C@H]1N(C1CCCCC1)C(=O)c1ccccc12	M5 ag 26.8
O=C1NC(=O)N(Cc2ccc(F)cc2)C(=O)/C1=C\c1ccoc1	M5 ag 25
CC(C)(C)c1ccc(C(=O)C2CCCN(Cc3ccon3)C2)cc1 (centres undefined)	none
CC(=NCCN(C)C)c1c(O)n(Cc2ccccc2)c(=O)[nH]c1=O	none
COC(=O)C1=C(c2cccc(OCc3ccccc3)c2)C[C@@H]2CC[C@H]1N2C(=O)NCc1ccc(F)cc1	CHRM5 antagonist 27.2
COc1cc(/C=C/c2nc3ccccc3c(=O)n2-c2ccc(O)cc2)ccc1O	CHRM4 antagonist 28.7
CC(C)(C)c1ccc(C(=O)C2CCCN(C3CCC3)C2)cc1 (centres undefined)	CHRM4 antagonist 32.0
COc1ccc(-c2nn(CCC#N)cc2C(=O)Nc2ccc(C(C)=O)cc2)cc1[N+](=O)[O-]	none
C[N+]1(C)C2CCC1CC(OC(=O)c1ccccc1)C2 (centres undefined)	none
C=C1C(=O)O[C@@H]2C[C@@H](C)[C@@H]3C=CC(=O)[C@@]3(C)[C@@H](OC(=O)CC(=O)O[C@H]3[C@@H]4C(=C)C(=O)O[C@@H]4C[C@@H](C)[C@@H]4C=CC(=O)[C@]43C)[C@H]12	CHRM4 antagonist 39
Cc1ccc(OC(=O)N(C)C[C@@H]2OCc3cnnn3CCCC(=O)N([C@H](C)CO)C[C@H]2C)cc1	none
C[C@]12CCC3C(CC[C@H]4C[C@@H](O)CC[C@]34C)[C@H]1C=CC2=O (some centres undefined)	CHRM4 PAM 15
OC(c1cccc(Cl)c1)(c1cccc(Cl)c1)C1CN2CCC1CC2 (centres undefined)	CHRM4 antagonist 94, CHRM5 antagonist 99
Clc1ccc(C(OCCN2CCCCC2)c2ccccc2)cc1 (centres undefined)	CHRM4 antagonist 38, CHRM5 antagonist 57
O=S(=O)(c1ccccc1)N1CCN2CCCC2C1 (centres undefined)	none
CN(C)c1ccc(/C=C2\C(=O)NC(=O)N(Cc3ccc(F)cc3)C2=O)cc1	none
COC(=O)C1=C(c2ccc(S(C)(=O)=O)cc2)C[C@@H]2CC[C@H]1N2C(=O)NCc1ccc(C(F)(F)F)cc1	none
COc1ccc2[nH]c(C)c(CCNCc3cn(C)c4ccccc34)c2c1	none
O=c1[nH]c(=O)n(Cc2ccc(F)cc2)c(O)c1C=NCC1CCCO1 (centres undefined)	CHRM5 PAM 38
Cc1ccccc1-n1c(C)nc2ccsc2c1=O	none
CCN1CCN(c2cn[nH]c(=O)c2Cl)CC1	none
Cc1cc(OCC(=O)N2CCC(C(=O)O)(c3ccccc3)CC2)c2c(C)c(C)c(=O)oc2c1	CHRM4 antagonist 76
CCc1ccc(N2C(=O)NC(=O)/C(=C\c3cc(C)n(-c4cc(C(=O)O)cc(C(=O)O)c4)c3C)C2=O)cc1	CHRM4 PAM 18.4
CCOC(=O)C1(c2ccccc2)CCN(CCC(=O)Nc2cccc(Br)c2)CC1	none
N#Cc1ccc(NC(=O)CN2CCCCCC2)cc1Cl	none
COC(=O)C1=C(c2ccc(OC)c(OC)c2)C[C@@H]2CC[C@H]1N2C(=O)NCCNC(C)=O	none
